The source of these data is ChEMBL document CHEMBL1124697, “A new family of water-soluble, third generation antitumor platinum complexes” (J Med Chem, 1989).

In data set [1] the test system is Colon 26. The data set is described as follows: Percent survivors when compound administered at 50 mg/kg againstColon 26 cells in balb/C mice. It counts as functional, organism-based. Details: dose 50 mg/kg. The following applies: Mus musculus. The method, boiled down: (§1)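 Colon 26 tumor in Balb/C mice. Dosing ip on days 1, 5 and 9 after tumor inoculation, with a 30-day observation period. Readouts are median % increase in life span over control mice and % survivors, given at the optimal dose. Activity threshold is ILS ≥25%. A ≥15% drop in ILS or body weight is rated toxic.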

The test system of data set [2] is P388. The data set is described as follows: Percent survivors when compound administered at 100 mg/kg against P388 leukemia cells in BDF1 mice. In kind it is functional, organism-based. Details: dose 100 mg/kg. To be noted: Mus musculus. In outline: (§2)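 BDF1 mice inoculated with P388, L1210 or cisplatin-resistant L1210 leukemia. Compound given ip on days 1, 5 and 9 relative to tumor inoculation, and mice observed for 30 days. Median % increase in life span over controls and % survivors are reported at the optimal dose. Activity requires ILS ≥25%. Toxicity is rated when ILS or body weight is reduced by ≥15%.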

The test system of data set [3] is L1210. As to the kind of experiment: Percent increase in life span when compound administered at 50 mg/kg against L1210 cisplatin resistant leukemia cells in BDF1 mice; IA=inactive. In kind it is functional, organism-based. Details: dose 50 mg/kg. The following applies: Mus musculus. In outline:
(§3)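 BDF1 mice bearing P388, L1210 or cisplatin-resistant L1210 leukemia; ip dosing on days 1, 5 and 9 relative to tumor inoculation, 30-day observation. Median % ILS over controls at optimal dose plus % survivors; ≥25% ILS counted as active, ≥15% reduction in ILS or body weight over controls rated toxic.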

Data set [4] deals with L1210. As to the kind of experiment: Percent survivors when compound administered at 50 mg/kg against L1210 cisplatin resistant leukemia cells in BDF1 mice; IA=inactive. It counts as functional, organism-based. Further details: dose 50 mg/kg. The following applies: Mus musculus. In outline: as §2
Data set [5] has as its system Mus musculus. The data set is described as follows: Tumor weight inhibition against human mammary MX-1 in Athymic mice after 50 mg/kg optimal dose. In kind it is functional, organism-based. Details: dose 50 mg/kg. The following applies: at 50 mg/kg.
Data set [6] has as its system L1210. The data set is described as follows: Percent increase in life span when compound administered at 12.5 mg/kg against L1210 leukemia cells in BDF1 mice. In kind it is functional, organism-based. Further details: dose 12.5 mg/kg. The following applies: Mus musculus. In outline:
as §3

Data set [7] deals with P388. The data set is described as follows: Percent increase in life span when compound administered at 100 mg/kg against P388 leukemia cells in BDF1 mice. In kind it is functional, organism-based. Further details: dose 100 mg/kg. The following applies: Mus musculus. In outline: as §3
Data set [8] deals with Colon 26. The data set is described as follows: Percent in life span when compound administered at 50 mg/kg againstColon 26 cells in balb/C mice. Details: dose 50 mg/kg. It counts as functional, organism-based. The following applies: Mus musculus. In outline:
as §1

In data set [9] the test system is B16. As to the kind of experiment: Percent increase in life span when compound administered at 0.4 mg/kg against B-16 melanoma cells in […] mice. To be noted: Mus musculus. In kind it is functional, organism-based. Further details: dose 0.4 mg/kg. The method, boiled down: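 B-16 melanoma in […] mice; compounds given ip daily on days 1–9 relative to tumor inoculation, animals followed 60 days. Read-out median % increase in life span over controls at optimal dose with % survivors; activity threshold ILS ≥25%; ≥15% reduction in ILS or body weight versus controls rated toxic.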

For data set [10], the system named is P388. The data set is described as follows: Percent survivors when compound administered at 6.2 mg/kg against P388 leukemia cells in BDF1 mice. In kind it is functional, organism-based. Further details: dose 6.2 mg/kg. To be noted: Mus musculus. In outline:
as §2

The subject of data set [11] is Colon 26. The data set is described as follows: Percent survivors when compound administered at 1 mg/kg againstColon 26 cells in balb/C mice. In kind it is functional, organism-based. Details: dose 1 mg/kg. The following applies: Mus musculus. The method, boiled down: as §1
Data set [12] deals with Colon 26. As to the kind of experiment: Percent in life span when compound administered at 1 mg/kg againstColon 26 cells in balb/C mice. It counts as functional, organism-based. Details: dose 1 mg/kg. The following applies: Mus musculus. In outline: (§4)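 Colon 26 in Balb/C mice. Test agents given ip on days 1, 5 and 9 relative to tumor inoculation; mice observed 30 days. Median % increase in life span at optimal dose, with % survivors noted; ILS ≥25% over controls required for activity; ILS or body weight reduced ≥15% versus controls rated toxic.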

Data set [13] deals with L1210. The data set is described as follows: Percent increase in life span when compound administered at 6.2 mg/kg against L1210 leukemia cells in BDF1 mice. In kind it is functional, organism-based. Further details: dose 6.2 mg/kg. To be noted: Mus musculus. The method, boiled down: as §3
For data set [14], the system named is B16. As to the kind of experiment: Percent survivors when compound administered at 0.4 mg/kg against B-16 melanoma cells in […] mice. It counts as functional, organism-based. Details: dose 0.4 mg/kg. The following applies: Mus musculus. In outline:
(§5)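 Median % increase in life span versus controls and % survivors are recorded at the optimal dose. ILS ≥25% counts as active, and a ≥15% reduction in ILS or body weight counts as toxic.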

Data set [15] deals with P388. As to the kind of experiment: Percent increase in life span when compound administered at 6.2 mg/kg against P388 leukemia cells in BDF1 mice. In kind it is functional, organism-based. Details: dose 6.2 mg/kg. To be noted: Mus musculus. In outline:
as §3

A short description of data set [16]: Water solubility was determined. In kind it is ADME. The following applies: buffer.
Data set [17] concerns L1210. As to the kind of experiment: Percent increase in life span when compound administered at 25 mg/kg against L1210 leukemia cells in BDF1 mice. In kind it is functional, organism-based. Further details: dose 25 mg/kg. To be noted: Mus musculus. The method, boiled down: as §3
Data set [18] relates to B16. As to the kind of experiment: Percent survivors when compound administered at 12.5 mg/kg against B-16 melanoma cells in […] mice. In kind it is functional. To be noted: Mus musculus. The method, boiled down:
as §5

Data set [19] deals with L1210. The data set is described as follows: Percent increase in life span when compound administered at 25 mg/kg against L1210 cisplatin resistant leukemia cells in BDF1 mice. It counts as functional, organism-based. The following applies: Mus musculus. Further details: dose 25 mg/kg. The method, boiled down:
as §3

Data set [20] concerns Colon 26. As to the kind of experiment: Percent survivors when compound administered at 25 mg/kg against Colon 26 cells in balb/C mice. It counts as functional, organism-based. Details: dose 25 mg/kg. To be noted: Mus musculus. The method, boiled down:
as §1

For data set [21], the system named is B16. As to the kind of experiment: Percent increase in life span when compound administered at 12.5 mg/kg against B-16 melanoma cells in […] mice. The following applies: Mus musculus. In kind it is functional. The method, boiled down:
as §5

For data set [22], the system named is Colon 26. As to the kind of experiment: Percent in life span when compound administered at 25 mg/kg against Colon 26 cells in balb/C mice. In kind it is functional, organism-based. Further details: dose 25 mg/kg. The following applies: Mus musculus. The method, boiled down:
as §4

For data set [23], the system named is L1210. As to the kind of experiment: Percent survivors when compound administered at 25 mg/kg against L1210 leukemia cells in BDF1 mice. It counts as functional, organism-based. Details: dose 25 mg/kg. The following applies: Mus musculus. The method, boiled down:
as §2

The test system of data set [24] is P388. As to the kind of experiment: Percent increase in life span when compound administered at 25 mg/kg against P388 leukemia cells in BDF1 mice. It counts as functional. To be noted: Mus musculus. The method, boiled down: as §2
In data set [25] the test system is L1210. As to the kind of experiment: Percent survivors when compound administered at 25 mg/kg against L1210 cisplatin resistant leukemia cells in BDF1 mice. In kind it is functional, organism-based. Details: dose 25 mg/kg. The following applies: Mus musculus. The method, boiled down: as §2
Data set [26] has as its system P388. As to the kind of experiment: Percent survivors when compound administered at 25 mg/kg against P388 leukemia cells in BDF1 mice. It counts as functional. To be noted: Mus musculus. In outline:
as §2

Active and inactive are the calls of the source.

A word on the inhibition: it is the change of the read-out against control, counted positive when it falls. As to CARBOPLATIN, the values for the Survivors in data set [1] and in data set [2] were 17% and 6%, respectively. In addition, the Increase entry in [3] is “inactive”. Also, the Survivors result in [4] is “inactive”. In data set [5], this substance showed an inhibition of 90%. Moreover, the values for the Increase in [6], in [7] and in [8] were 35%, 144% and 85%, respectively.
Consider CISPLATIN, for which the Increase in [9] came to 36%; in data set [12], 47%; in data set [13], 96%; in [15] it was 140%. Besides, the Survivors in data set [10] came out at 17%; in [11] it was 17%; in data set [14], 0%. The Increase result in [3] was “inactive”. In [4], the Survivors entry was “inactive”.
In turn, “Platinum:2,4,10,15-Tetraoxa-8,16-diaza-dispiro[5.2.6.2]heptadecane-11,14-dione [listing 1 of 2 here]” gave a Water solubility in data set [16] of 10 mg/mL.
As to “Platinum:2,4,10,15-Tetraoxa-8,16-diaza-dispiro[5.2.6.2]heptadecane-11,14-dione [listing 2 of 2 here]”, the Increase in [17] was found to be 110%; in [19] it was 44%; in data set [21] it was 56%; in [22] it was 46%; in data set [24] it was 120%. For the same substance, the Survivors in data set [18] stood at 0%; in [20] it was 0%; in data set [23] it was 1%; in data set [25], 0%; in [26] it was 1%.
Turning to “Platinum:3,3-Dichloro-8,15-dioxa-2,4-diaza-dispiro[5.2.5.2]hexadecane”, in data set [16], the Water solubility was 0.2 mg/mL.
Still for that read-out and setting: with “Platinum:8,8-Dichloro-1,3-dioxa-7,9-diaza-spiro[4.5]decane” the figure was < 0.2 mg/mL.
